Measurements reported in ChEMBL document CHEMBL1671716, “Antimicrobial susceptibility patterns for recent clinical isolates of anaerobic bacteria in South Korea” (2010).
Values after ≈ are worked out from the molar mass of the structure shown.

Key:
Anaerococcus prevotii [1] = experiment: Antimicrobial activity against Anaerococcus prevotii after 48 hrs by agar dilution method; format: functional
Method in brief: (§1)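 MICs on clinical anaerobe isolates by the CLSI agar dilution method. Inoculum of 10^5 CFU applied with a Steers replicator. Plates incubated 48 h at 37°C in an anaerobic chamber.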

Schaalia odontolytica [2] = experiment: Antimicrobial activity against Actinomyces odontolyticus assessed as percent resistant isolates after 48 hrs by agar dilution method; format: functional
Method in brief: (§2)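 CLSI agar dilution on recent Korean clinical anaerobe isolates. Inoculum 10^5 CFU per spot by replicator. Plates incubated in an anaerobic chamber at 37°C for 48 h. For piperacillin plus tazobactam, tazobactam was held constant at 4 μg/ml. Resistance and susceptibility rates derived from MICs.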

Bacteroides ovatus = experiment: Antimicrobial activity against Bacteroides ovatus after 48 hrs by agar dilution method; format: functional; method in brief: as §1
[3] = system: Bifidobacterium adolescentis; experiment: Antimicrobial activity against Bifidobacterium adolescentis after 48 hrs by agar dilution method; format: functional; method in brief: as §1
Eubacterium sp. [4] = experiment: Antimicrobial activity against Eubacterium sp. assessed as percent resistant isolates after 48 hrs by agar dilution method; format: functional; method in brief: as §2
Anaerococcus prevotii [5] = experiment: Antimicrobial activity against Anaerococcus prevotii assessed as percent susceptible isolates after 48 hrs by agar dilution method; format: functional
[6] = system: Bifidobacterium adolescentis; experiment: Antimicrobial activity against Bifidobacterium adolescentis assessed as percent resistant isolates after 48 hrs by agar dilution method; format: functional; method in brief: as §2
Eubacterium sp. [7] = experiment: Antimicrobial activity against Eubacterium sp. after 48 hrs by agar dilution method; format: functional
Method in brief: (§3)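 CLSI agar dilution (M11-A7); inoculum 10^5 CFU applied by replicator; plates incubated anaerobically 48 h at 37°C. For piperacillin-tazobactam, tazobactam held constant at 4 μg/ml.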

Actinomyces israelii = experiment: Antimicrobial activity against Actinomyces israelii assessed as percent resistant isolates after 48 hrs by agar dilution method; format: functional; method in brief: as §2
Clostridium perfringens [8] = experiment: Antimicrobial activity against Clostridium perfringens assessed as percent susceptible isolates after 48 hrs by agar dilution method; format: functional
Prevotella bivia [9] = experiment: Antimicrobial activity against Prevotella bivia assessed as percent susceptible isolates after 48 hrs by agar dilution method; format: functional; method in brief: as §3
Schaalia meyeri = experiment: Antimicrobial activity against Actinomyces meyeri assessed as percent resistant isolates after 48 hrs by agar dilution method; format: functional; method in brief: as §2
Bacteroides caccae [10] = experiment: Antimicrobial activity against Bacteroides caccae after 48 hrs by agar dilution method; format: functional; method in brief: as §1
[11] = system: Bacteroides thetaiotaomicron; experiment: Antimicrobial activity against Bacteroides thetaiotaomicron assessed as percent resistant isolates after 48 hrs by agar dilution method; format: functional; method in brief: as §2
Prevotella bivia [12] = experiment: Antimicrobial activity against Prevotella bivia assessed as percent resistant isolates after 48 hrs by agar dilution method; format: functional; method in brief: as §2
Eggerthella lenta [13] = experiment: Antimicrobial activity against Eubacterium lentum after 48 hrs by agar dilution method; format: functional; method in brief: as §3
Prevotella intermedia [14] = experiment: Antimicrobial activity against Prevotella intermedia assessed as percent resistant isolates after 48 hrs by agar dilution method; format: functional; method in brief: as §2
Clostridium perfringens [15] = experiment: Antimicrobial activity against Clostridium perfringens after 48 hrs by agar dilution method; format: functional
Parvimonas micra = experiment: Antimicrobial activity against Peptostreptococcus micros assessed as percent susceptible isolates after 48 hrs by agar dilution method; format: functional; method in brief: as §2
[16] = system: Peptoniphilus asaccharolyticus; experiment: Antimicrobial activity against Peptoniphilus asaccharolyticus assessed as percent susceptible isolates after 48 hrs by agar dilution method; format: functional; method in brief: as §3
[17] = system: Peptostreptococcus anaerobius; experiment: Antimicrobial activity against Peptostreptococcus anaerobius after 48 hrs by agar dilution method; format: functional; method in brief: as §3
Clostridioides difficile [18] = experiment: Antimicrobial activity against Clostridium difficile assessed as percent resistant isolates after 48 hrs by agar dilution method; format: functional
Clostridioides difficile [19] = experiment: Antimicrobial activity against Clostridium difficile assessed as percent susceptible isolates after 48 hrs by agar dilution method; format: functional
[20] = system: Peptoniphilus asaccharolyticus; experiment: Antimicrobial activity against Peptoniphilus asaccharolyticus assessed as percent resistant isolates after 48 hrs by agar dilution method; format: functional; method in brief: as §2
[21] = system: Bifidobacterium adolescentis; experiment: Antimicrobial activity against Bifidobacterium adolescentis assessed as percent susceptible isolates after 48 hrs by agar dilution method; format: functional
Bifidobacterium sp. [22] = experiment: Antimicrobial activity against Bifidobacterium sp. assessed as percent resistant isolates after 48 hrs by agar dilution method; format: functional; method in brief: as §2
Finegoldia magna [23] = experiment: Antimicrobial activity against Finegoldia magna after 48 hrs by agar dilution method; format: functional; method in brief: as §3
[24] = system: Parabacteroides distasonis; experiment: Antimicrobial activity against Bacteroides distasonis assessed as percent susceptible isolates after 48 hrs by agar dilution method; format: functional
Prevotella buccae = experiment: Antimicrobial activity against Prevotella buccae assessed as percent resistant isolates after 48 hrs by agar dilution method; format: functional, Segatella buccae; method in brief: as §2
Hoylesella oralis = experiment: Antimicrobial activity against Prevotella oralis assessed as percent resistant isolates after 48 hrs by agar dilution method; format: functional; method in brief: as §2
Anaerococcus prevotii [25] = experiment: Antimicrobial activity against Anaerococcus prevotii assessed as percent resistant isolates after 48 hrs by agar dilution method; format: functional; method in brief: as §2
Eggerthella lenta [26] = experiment: Antimicrobial activity against Eubacterium lentum assessed as percent susceptible isolates after 48 hrs by agar dilution method; format: functional; method in brief: as §3
Prevotella intermedia [27] = experiment: Antimicrobial activity against Prevotella intermedia assessed as percent susceptible isolates after 48 hrs by agar dilution method; format: functional; method in brief: as §3
Schaalia odontolytica [28] = experiment: Antimicrobial activity against Actinomyces odontolyticus assessed as percent susceptible isolates after 48 hrs by agar dilution method; format: functional
Bifidobacterium sp. [29] = experiment: Antimicrobial activity against Bifidobacterium sp. after 48 hrs by agar dilution method; format: functional; method in brief: as §1
Actinomyces naeslundii = experiment: Antimicrobial activity against Actinomyces naeslundii assessed as percent susceptible isolates after 48 hrs by agar dilution method; format: functional
Eubacterium sp. [30] = experiment: Antimicrobial activity against Eubacterium sp. assessed as percent susceptible isolates after 48 hrs by agar dilution method; format: functional; method in brief: as §3
Fusobacterium varium = experiment: Antimicrobial activity against Fusobacterium varium after 48 hrs by agar dilution method; format: functional; method in brief: as §3
[31] = system: Peptoniphilus asaccharolyticus; experiment: Antimicrobial activity against Peptoniphilus asaccharolyticus after 48 hrs by agar dilution method; format: functional; method in brief: as §3
Phocaeicola vulgatus = experiment: Antimicrobial activity against Bacteroides vulgatus after 48 hrs by agar dilution method; format: functional; method in brief: as §1
Schaalia odontolytica [32] = experiment: Antimicrobial activity against Actinomyces odontolyticus after 48 hrs by agar dilution method; format: functional; method in brief: as §1
Bacteroides caccae [33] = experiment: Antimicrobial activity against Bacteroides caccae assessed as percent resistant isolates after 48 hrs by agar dilution method; format: functional; method in brief: as §2
[34] = system: Bacteroides thetaiotaomicron; experiment: Antimicrobial activity against Bacteroides thetaiotaomicron after 48 hrs by agar dilution method; format: functional; method in brief: as §1
Eggerthella lenta [35] = experiment: Antimicrobial activity against Eubacterium lentum assessed as percent resistant isolates after 48 hrs by agar dilution method; format: functional; method in brief: as §2
Clostridioides difficile [36] = experiment: Antimicrobial activity against Clostridium difficile after 48 hrs by agar dilution method; format: functional
Bacteroides caccae [37] = experiment: Antimicrobial activity against Bacteroides caccae assessed as percent susceptible isolates after 48 hrs by agar dilution method; format: functional
Finegoldia magna [38] = experiment: Antimicrobial activity against Finegoldia magna assessed as percent resistant isolates after 48 hrs by agar dilution method; format: functional; method in brief: as §2
Fusobacterium necrogenes = experiment: Antimicrobial activity against Fusobacterium necrogenes after 48 hrs by agar dilution method; format: functional; method in brief: as §3

C[C@@H](O)[C@H]1C(=O)N2C(C(=O)O)=C(S[C@@H]3CN[C@H](C(=O)N(C)C)C3)[C@H](C)[C@H]12 [MEROPENEM]
MIC50 (Anaerococcus prevotii [1]): 0.06 µg/mL (≈ 0.156 µM)
MIC90 (Anaerococcus prevotii [1]): 0.125 µg/mL (≈ 0.326 µM)
Activity (Schaalia odontolytica [2]): 8%
MIC50 (Bacteroides ovatus): 0.25 µg/mL (≈ 0.652 µM)
MIC90 (Bacteroides ovatus): 2 µg/mL (≈ 5.22 µM)
MIC50 [3]: 0.125 µg/mL (≈ 0.326 µM)
MIC90 [3]: 2 µg/mL (≈ 5.22 µM)
Activity (Eubacterium sp. [4]): 8%
Activity (Anaerococcus prevotii [5]): 100%
Activity [6]: 0%
MIC50 (Eubacterium sp. [7]): 0.125 µg/mL (≈ 0.326 µM)
MIC90 (Eubacterium sp. [7]): 2 µg/mL (≈ 5.22 µM)
Activity (Actinomyces israelii): 8%
Activity (Clostridium perfringens [8]): 100%
Activity (Prevotella bivia [9]): 100%
Activity (Schaalia meyeri): 8%
MIC50 (Bacteroides caccae [10]): 0.25 µg/mL (≈ 0.652 µM)
MIC90 (Bacteroides caccae [10]): 2 µg/mL (≈ 5.22 µM)
Activity [11]: 0%
Activity (Prevotella bivia [12]): 0%
MIC50 (Eggerthella lenta [13]): 0.125 µg/mL (≈ 0.326 µM)
MIC90 (Eggerthella lenta [13]): 2 µg/mL (≈ 5.22 µM)
Activity (Prevotella intermedia [14]): 0%
MIC50 (Clostridium perfringens [15]): 0.015 µg/mL (≈ 0.0391 µM)
MIC90 (Clostridium perfringens [15]): 0.015 µg/mL (≈ 0.0391 µM)
Activity (Parvimonas micra): 0%
Activity [16]: 100%
MIC [17]: 0.01 µg/mL (≈ 0.0261 µM)
MIC50 [17]: 0.25 µg/mL (≈ 0.652 µM)
MIC90 [17]: 4 µg/mL (≈ 10.4 µM)
Activity (Clostridioides difficile [18]): 0%
Activity (Clostridioides difficile [19]): 100%
Activity [20]: 0%
Activity [21]: 92%
Activity (Bifidobacterium sp. [22]): 8%
MIC50 (Finegoldia magna [23]): 0.06 µg/mL (≈ 0.156 µM)
MIC90 (Finegoldia magna [23]): 0.125 µg/mL (≈ 0.326 µM)
Activity [24]: 98%
Activity (Prevotella buccae): 0%
Activity (Hoylesella oralis): 0%
Activity (Anaerococcus prevotii [25]): 0%
Activity (Eggerthella lenta [26]): 92%
Activity (Prevotella intermedia [27]): 100%
Activity (Schaalia odontolytica [28]): 92%
MIC50 (Bifidobacterium sp. [29]): 0.125 µg/mL (≈ 0.326 µM)
MIC90 (Bifidobacterium sp. [29]): 2 µg/mL (≈ 5.22 µM)
Activity (Actinomyces naeslundii): 92%
Activity (Eubacterium sp. [30]): 92%
MIC (Fusobacterium varium): 0.008 µg/mL (≈ 0.0209 µM)
MIC50 [31]: ≤ 0.008 µg/mL
MIC90 [31]: 0.03 µg/mL (≈ 0.0782 µM)
MIC50 (Phocaeicola vulgatus): 0.25 µg/mL (≈ 0.652 µM)
MIC90 (Phocaeicola vulgatus): 2 µg/mL (≈ 5.22 µM)
MIC50 (Schaalia odontolytica [32]): 0.125 µg/mL (≈ 0.326 µM)
MIC90 (Schaalia odontolytica [32]): 2 µg/mL (≈ 5.22 µM)
Activity (Bacteroides caccae [33]): 0%
MIC50 [34]: 0.25 µg/mL (≈ 0.652 µM)
MIC90 [34]: 2 µg/mL (≈ 5.22 µM)
Activity (Eggerthella lenta [35]): 8%
MIC50 (Clostridioides difficile [36]): 2 µg/mL (≈ 5.22 µM)
MIC90 (Clostridioides difficile [36]): 2 µg/mL (≈ 5.22 µM)
Activity (Bacteroides caccae [37]): 98%
Activity (Finegoldia magna [38]): 0%
MIC (Fusobacterium necrogenes): 0.008 µg/mL (≈ 0.0209 µM)
